Data on eleven molecules can be found in ChEMBL document CHEMBL1142689, “Identification of 2-(4-benzyloxyphenyl)-N- [1-(2-pyrrolidin-1-yl-ethyl)-1H-indazol-6-yl]acetamide, an orally efficacious melanin-concentrating hormone receptor 1 antagonist for the treatment of obesity” (J Med Chem, 2005).

What is called IC50 is the concentration needed to halve the response being measured. High values mean a need for much substance, low ones inhibition by little substance. The Cmax is the peak of the concentration-time curve.

The nature of series [1]: Area under concentration time curve in plasma of mice following peroral administration of 10 mg/kg of the compound. More on the design: dose 10 mg/kg, route oral. It is filed as ADME, organism-based. The following applies: mouse, in vivo, po. The procedure, abridged:
(§1)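 DIO mice given a single 10 mg/kg oral dose in 1% Tween-80 in water. Plasma and brain drug levels were measured over time. Cmax is the average of the three mice with the highest concentrations. AUC0-t was calculated by the linear trapezoidal rule, and the residual area (Ct/β) was added to give AUC0-∞. C12h is the brain level at 12 h postdose.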

The nature of series [2]: Area under concentration time curve in brain of mice following peroral administration of 10 mg/kg of the compound. The format is ADME, organism-based. Also on record: dose 10 mg/kg, route oral. The settings on record: mouse, in vivo, po. The procedure, abridged: as §1
For series [3], the target named is T1, Melanin-concentrating hormone receptor 1 (Homo sapiens, UniProt Q99705). The series can be described thus: Inhibition of melanin concentrating hormone receptor 1-mediated [Ca2+] release in human neuronal IMR-32 cells. It is filed as functional, cell-based.
Series [4] deals with T1, Melanin-concentrating hormone receptor 1. The experiment in a line: Inhibition of melanin concentrating hormone receptor 1 from human neuronal IMR-32 cells. The format is cell-based.
The nature of series [5]: Maximum concentration in brain of mice at 12 hours following peroral administration at 10 mg/kg; n=3. More on the design: dose 10 mg/kg, route oral. It is filed as ADME, organism-based. The following applies: mouse, po. The procedure, abridged:
as §1

Series [6] is described as follows: Area under concentration time curve in plasma of mice following peroral administration at 10 mg/kg; n=3. The format is ADME, organism-based. More on the design: dose 10 mg/kg, route oral. The following applies: mouse, in vivo, po. Summed up: as §1
A short description of series [7]: Maximum concentration in brain of mice following peroral administration at 10 mg/kg; n=3. It is filed as ADME, organism-based. More on the design: dose 10 mg/kg, route oral. The following applies: mouse, po. The procedure, abridged:
as §1

A short description of series [8]: Area under concentration time curve in brain of mice following peroral administration at 10 mg/kg; n=3. It is filed as ADME, organism-based. More on the design: dose 10 mg/kg, route oral. The settings on record: mouse, in vivo, po. The procedure, abridged:
as §1

For series [9], the system named is Mus musculus. The series can be described thus: Change in body weight of mice on day 14 following peroral administration at 30 mg/kg, twice a day; n = 12; body weight at day 0 = 45 g. It is filed as functional. The following applies: route oral. Summed up: (§2)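 Chronic study in DIO mice fed a high-fat diet ad libitum. Dosing was by oral gavage, bid for 14 days, in 4 mL/kg of 1% Tween-80 in water, with vehicle controls. Body weight and food intake were recorded on days 1, 4, 7, 11 and 14. Body-weight change is in grams relative to day 0, and % change is relative to vehicle. Mean ± SEM, n = 12.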

Series [10] can be described thus: Concentration in brain of mice,1 hour after administration of final dose at 30 mg/kg, twice a day. It is filed as ADME, organism-based. Also on record: dose 30 mg/kg. The following applies: mouse, read-out: Cmax. Summed up:
(§3)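 DIO mice received the test compound orally, bid, in 1% Tween-80 in water for 14 days. Plasma and brain drug concentrations were measured 1 h (taken as Cmax) or 17 h after the final dose on day 14. Mean ± SEM, n = 3.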

Series [11] deals with Mus musculus. The series can be described thus: Change in body weight of mice on day 14 following peroral administration at 10 mg/kg, twice a day; n = 12; body weight at day 0 = 44.7 g. The format is functional. The following applies: route oral. Summed up:
as §2

Series [12] in a line: Concentration in brain of mice,17 hours after administration of final dose at 30 mg/kg, twice a day. It is filed as ADME, organism-based. More on the design: dose 30 mg/kg. The settings on record: mouse, read-out: Cmax. Summed up:
as §3

Series [13] can be described thus: Concentration in brain of mice,17 hours after administration of final dose at 10 mg/kg, twice a day. The format is ADME, organism-based. More on the design: dose 10 mg/kg. The following applies: mouse, read-out: Cmax. The procedure, abridged:
as §3

The subject of series [14] is Mus musculus. The experiment in a line: Body weight of mice on day 14 following peroral administration at 10 mg/kg, twice a day; n = 12. It is filed as functional. The settings on record: route oral. Summed up:
as §2

Series [15] is described as follows: Concentration in plasma of mice,17 hours after administration of final dose at 10 mg/kg, twice a day. The format is ADME, organism-based. Also on record: dose 10 mg/kg. The following applies: mouse, read-out: Cmax. The procedure, abridged: as §3
The nature of series [16]: Concentration in brain of mice,1 hour after administration of final dose at 10 mg/kg, twice a day. The following applies: mouse, read-out: Cmax. More on the design: dose 10 mg/kg. It is filed as ADME, organism-based. The procedure, abridged:
as §3

Series [17] relates to Mus musculus. The experiment in a line: Body weight of mice on day 14 following peroral administration at 30 mg/kg, twice a day; n = 12. The format is functional. The following applies: route oral. Summed up: as §2
A short description of series [18]: Concentration in plasma of mice,1 hour after administration of final dose at 30 mg/kg, twice a day. The format is ADME, organism-based. More on the design: dose 30 mg/kg. The following applies: mouse, read-out: Cmax. Summed up:
as §3

Series [19] in a line: Concentration in plasma of mice,17 hours after administration of final dose at 30 mg/kg, twice a day. It is filed as ADME, organism-based. More on the design: dose 30 mg/kg. The following applies: mouse, read-out: Cmax. Summed up:
as §3

The nature of series [20]: Concentration in plasma of mice,1 hour after administration of final dose at 10 mg/kg, twice a day. The format is ADME, organism-based. Also on record: dose 10 mg/kg. The following applies: mouse, read-out: Cmax. The procedure, abridged: as §3
Series [21] is described as follows: Maximum concentration of the compound in brain of mice following peroral administration at 10 mg/kg; n=3. More on the design: dose 10 mg/kg, route oral. It is filed as ADME, organism-based. The settings on record: mouse, po. Summed up: as §1
Series [22] deals with Mus musculus. The series can be described thus: Body weight of mice on day 14 following peroral administration at 10 mg/kg, 4 times a day; n = 12. The format is functional. The following applies: route oral.
Series [23] deals with Mus musculus. The series can be described thus: Change in body weight of mice on day 14 following peroral administration at 10 mg/kg, 4 times a day; n = 12; body weight at day 0 = 43.2 g. It is filed as functional. The following applies: route oral.

T1 sequence (Q99705 whole entry): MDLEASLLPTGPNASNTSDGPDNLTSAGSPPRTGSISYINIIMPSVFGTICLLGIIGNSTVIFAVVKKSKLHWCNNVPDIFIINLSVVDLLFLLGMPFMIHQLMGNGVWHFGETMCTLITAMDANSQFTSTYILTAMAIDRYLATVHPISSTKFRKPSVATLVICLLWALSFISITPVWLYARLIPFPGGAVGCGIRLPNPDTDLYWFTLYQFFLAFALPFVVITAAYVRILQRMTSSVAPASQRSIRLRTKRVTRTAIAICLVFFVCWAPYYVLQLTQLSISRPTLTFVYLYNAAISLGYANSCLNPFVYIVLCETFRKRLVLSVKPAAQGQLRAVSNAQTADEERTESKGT

Take `O=C(Cc1ccc(OCc2ccccc2)cc1)Nc1ccc2ccn(CCN3CCCC3)c2c1`: the AUC in [1] came out at 1.37 µg/h/mL; in series [2] it was 0.348 µg/h/g. Also, the IC50 worked out at 1470 nM in [3] and 22 nM in series [4].
As for `O=C(Cc1ccc(OCc2ccccc2)cc1)Nc1cccc2nn(CCN3CCCC3)cc12`, the Cmax is 12.3 ng/g in [5] and 214 ng/g in series [7]. In addition, the AUC in series [6] amounted to 2.09 µg/h/g; in series [8], 0.214 µg/h/g. The results for the IC50 in series [3] and in series [4] were 287 nM and 41.4 nM, respectively.
As to `O=C(Cc1ccc(OCc2ccccc2)cc1)Nc1ccc2cnn(CCN3CCCC3)c2c1`, the Activity was -15.2% in the series with Mus musculus [9] and -8.25% in the series on Mus musculus [11]. Further, the concentration at 1 h was determined as 233 ng/mL in series [10], 115 ng/mL in series [16], 824 ng/mL in series [18] and 168 ng/mL in [20]. In addition, the concentration at 17 h in series [12] came to 5.35 ng/mL; in [13], 7.02 ng/mL; in series [15] it was 0.39 ng/mL; in series [19], 2.23 ng/mL. For the same molecule, the Body weight amounted to 42.6 g in the series with Mus musculus [14] and 39.7 g in the series with Mus musculus [17]. Further, the Cmax in [5] came out at 29 ng/g; in series [7] it was 177 ng/g. The AUC in [6] was found to be 2.12 µg/h/g; in [8], 1.33 µg/h/g. For the same molecule, the IC50 in series [3] amounted to 11 nM; in series [4], 1.4 nM.
In the case of `O=C(Cc1ccc(OCc2ccccc2)cc1)Nc1ccc2c(c1)ncn2CCN1CCCC1`, the IC50 in series [3] was greater than 10000 nM; in [4] it was 772 nM.
In the case of `O=C(Cc1ccc(OCc2ccccc2)cc1)Nc1ccc2nn(CCN3CCCC3)cc2c1`, the figures for the IC50 in [3] and in series [4] were greater than 10000 nM and 1990 nM, respectively.
In the case of `O=C(Cc1ccc(OCc2ccccc2)cc1)Nc1ccc2ncn(CCN3CCCC3)c2c1`, the concentration in series [21] peaked (Cmax) at 54.4 ng/g. The AUC in series [6] was 0.937 µg/h/g; in series [8], 0.244 µg/h/g. In addition, the results for the IC50 in [3] and in series [4] were greater than 10000 nM and 161 nM, respectively.
As for `CCN[C@@H](C)Cc1cccc(C(F)(F)F)c1` [DEXFENFLURAMINE], the Body weight with Mus musculus [22] was found to be 40.4 g. Also, the Activity in the series on Mus musculus [23] is given as -10.1%.
Turning to `O=C(Cc1ccc(OCc2ccccc2)cc1)Nc1cccc2c1cnn2CCN1CCCC1`, the Cmax in series [5] was 8.11 ng/g; in [7] it was 464 ng/g. Further, the AUC in series [6] was 0.611 µg/h/g; in series [8], 1.18 µg/h/g. For the same molecule, the IC50 in series [3] turned out to be 71 nM; in [4], 24.5 nM.
Consider `O=C(Cc1ccc(OCc2ccccc2)cc1)Nc1ccc2cn(CCN3CCCC3)nc2c1`, for which the IC50 in [3] stood at 874 nM; in [4], 146 nM.
`O=C(CNCc1ccc(Oc2ccccc2)cc1)Nc1ccc2ncn(CCN3CCCC3)c2c1`: the results for the AUC in [1] and in series [2] were 1.16 µg/h/mL and 0.674 µg/h/g, respectively. Moreover, the IC50 in series [3] came out at 1810 nM; in series [4], 299 nM.
For the molecule `O=C(Cc1ccc(OCc2ccccc2)cc1)Nc1ccc2c(cnn2CCN2CCCC2)c1`, the Cmax amounted to 76 ng/g in series [5] and 4260 ng/g in [7]. In addition, the AUC in series [6] was determined as 8.51 µg/h/g; in [8], 10.4 µg/h/g. The IC50 in [3] was greater than 10000 nM; in series [4] it was 558 nM.
